Compound activity as filed in PubChem BioAssay.
The list is not random: actives were taken first. Their share in the collection is about 3.5%.
MrgX1 antagonist: antagonists of human MrgX1 receptor, primary screen, HEK293 cells, Fluo-4 calcium flux | Mas-related G-protein coupled receptor member X1 (Homo sapiens), Q96LB2 | BAM8-22 antagonism; hits give low values | B-score at 10 µM | 310,000 compounds, 1.3% hits;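 active = calcium-response B-score plate-corrected more than 3 library SD below zero, starting fluorescence within 5 deviations, no agonist response on first addition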;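 note: peak minus trough fluorescence over baseline after final BAM8-22 challenge near maximal dose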
Target sequence (Q96LB2 whole entry, looked up): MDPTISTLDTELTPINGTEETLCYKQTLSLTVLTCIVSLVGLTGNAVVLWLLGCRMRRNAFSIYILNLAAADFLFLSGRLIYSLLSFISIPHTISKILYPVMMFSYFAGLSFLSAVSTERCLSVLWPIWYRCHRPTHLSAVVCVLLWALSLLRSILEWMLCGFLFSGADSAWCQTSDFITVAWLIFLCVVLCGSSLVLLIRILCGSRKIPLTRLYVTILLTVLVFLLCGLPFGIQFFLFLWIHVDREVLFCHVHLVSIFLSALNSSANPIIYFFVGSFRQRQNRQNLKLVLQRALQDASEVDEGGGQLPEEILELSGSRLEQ
RGS4 block: RGS4 inhibitors, primary screen, cell-based, HEK293 M3R inducible RGS4, calcium flux; Fluo-4 calcium flux; hits give high values; triggered by carbachol at its EC20; 310,000 compounds, 0.45% hits; Regulator of G-protein signaling 4 (Homo sapiens), P49798; B-score at 10 µM; AID 463165, 2010;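 active = B-score, a plate-corrected calcium signal, over three deviations above library mean, with baseline fluorescence within five deviations of library mean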;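 note: RGS4 expression induced by doxycycline in cells with stable M3 receptor; B-score is computed from the integrated fluorescence ratio over baseline after carbachol; higher B-score means a larger calcium signal and so more RGS4 inhibition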
Target sequence (P49798 whole entry, looked up): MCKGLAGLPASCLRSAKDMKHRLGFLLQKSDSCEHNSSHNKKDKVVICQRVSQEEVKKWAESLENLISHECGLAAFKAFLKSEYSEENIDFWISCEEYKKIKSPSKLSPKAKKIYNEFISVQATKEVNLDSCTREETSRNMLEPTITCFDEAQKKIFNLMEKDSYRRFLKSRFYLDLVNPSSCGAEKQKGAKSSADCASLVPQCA
RGS4 act: RGS4 potentiators or activators, primary screen, cell-based, HEK293 M3R inducible RGS4, calcium flux | carbachol calcium flux Fluo4; hits give low values | B-score at 10 µM | AID 463111, 2010 | 310,000 compounds, 0.92% hits;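 active = B-score of the integrated calcium signal more than 4 SD below the library mean, with starting fluorescence not abnormally high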;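 note: negative B-score means reduced calcium response which marks RGS4 activation or potentiation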
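Assay system: Inducible-RGS4 HEK293 cells carrying M3 receptor | Schedule: Compound preincubation 20 min at room temperature before agonist | Signal: Kinetic calcium fluorescence imaging with Fluo4-AM dye, 2 µM | Read-out basis: B score from integrated fluorescence ratio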
MrgX1 ag: agonists of human MrgX1 receptor, primary screen, HEK293 cells, Fluo-4 calcium flux; B-score at 10 µM; 310,000 compounds, 0.44% hits; Fluo-4 calcium fluorescence, agonist mode; hits give high values; AID 588627, 2011;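 active = calcium response B-score plate-corrected fluorescence ratio at least 3 library SD, with starting fluorescence B-score inside 5 SD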
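times = overnight plating, then 30 min 37 °C plus 30 min room-temperature dye loading | assay system = stable human MrgX1 HEK293 cell line | input = fifteen thousand cells per well | signal = kinetic calcium dye fluorescence, Fluo-4 NW | dosing = compound delivered in addition one of three | read-out = B-scored fluorescence response ratio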
MrgX1 PAM: positive allosteric modulators of MrgX1, primary screen, HEK293 cells, Fluo-4 calcium flux; AID 588675, 2011; 310,000 compounds, 0.63% hits; B-score at 10 µM; FDSS; hits give high values;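 active = plate-corrected calcium response at least 3 library SD above typical, normal starting fluorescence, not activating the receptor alone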;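 note: compound read alongside a low EC10 to EC30 dose of BAM8-22 agonist; peak minus trough fluorescence over baseline measured at the second addition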
MrgX1 PAM conf: MrgX1 positive allosteric modulators, duplicate retest, confirmation, HEK293 cells, Fluo-4 calcium flux; shares compounds with MrgX1 PAM; Fluo-4 calcium fluorescence, FDSS; activation (ratio percentage), % at 10 µM; 1,200 compounds, 13% hits; AID 602413, 2012;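 active = ratio at least 3 SD above the weak peptide control, stable starting fluorescence, no direct agonism earlier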;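 note: compound followed by low BAM8-22 agonist challenge near EC20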
HEK293 Ca flux: nonspecific calcium signal in parental HEK293, confirmation, counter-screen for MrgX1 antagonist project, parental HEK293 cells, Fluo-4 calcium flux. AID 624111, 2012. 4,000 compounds, 2% hits. fluorescence ratio F(max-min)/F0 at 10 µM. shares compounds with MrgX1 antagonist. Fluo-4 calcium fluorescence, FDSS;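 active = duplicate-averaged calcium fluorescence ratio at least three times the standard deviation of buffer wells, a nonspecific response in parental cells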
HEK293 Ca counter: calcium response in parental HEK293 cells, primary screen, counter-screen for MrgX1 allosteric activator project, cell-based, Fluo-4 calcium flux, duplicate; shares compounds with MrgX1 antagonist; Fluo-4 fluorescence ratio; hits give high values; fluorescence ratio F(max-min)/F0 at 10 µM; 4,000 compounds, 0.4% hits; AID 624114, 2012;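 active = calcium fluorescence ratio, averaged over duplicates, at least 3 SD of the buffer-well ratio, meaning a nonspecific response in receptor-free cells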;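 note: untransfected parental HEK293 lacking MrgX1 used as counterscreen for MrgX1 allosteric activators; fluorescence change taken during the second addition on a kinetic imager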
HEK293 Ca cntr2: calcium response in parental HEK293 cells, primary screen, counter-screen for MrgX1 agonist project, cell-based, Fluo-4 calcium flux, duplicate, agonist mode. shares compounds with MrgX1 antagonist. Fluo-4 calcium fluorescence (FDSS); hits give high values. fluorescence ratio F(max-min)/F0 at 10 µM. 4,000 compounds, 8.7% hits. AID 624115, 2012;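 active = calcium fluorescence ratio at least three times the spread of buffer wells, meaning a non-specific response in parental cells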
An asterisk follows results filed as active; i = inactive; · = not tested or not shown.

SMILES | MrgX1 antagonist | RGS4 block | RGS4 act | MrgX1 ag | MrgX1 PAM | MrgX1 PAM conf | HEK293 Ca flux | HEK293 Ca counter | HEK293 Ca cntr2
CCn1c(SCC(N)=O)nc2sc3c(c2c1=O)CCN(C)C3 | i | i | i | i | i | · | · | · | ·
C#CC(CC)(CC)NC(=S)Nc1cccc(C(C)=O)c1 | i | i | i | i | 8.3* | i | i | i | i
CNc1nc(Sc2cccc(C(F)(F)F)c2)cc(C(F)(F)F)n1 | i | i | i | i | 10* | i | i | i | i
Cc1nnc(SCC(=O)Nc2cc(-c3cc(C)c(C)cc3C)nn2-c2ccccc2)s1 | i | i | i | i | i | · | · | · | ·
Cc1nc(C)c(CCNC(=O)c2ccccc2Br)s1 | i | i | i | i | i | · | · | · | ·
Cc1cc(SCC(=O)c2ccc(O)c(O)c2)nc2ccccc12 | i | i | i | i | 11* | i | i | i | i
COC(=O)c1[nH]c2ccc(Br)cc2c1NC(=O)CN1CCCc2ccccc21 | i | i | i | i | i | · | · | · | ·
O=C(Oc1cccc2cccnc12)c1ccco1 | i | i | i | i | i | · | · | · | ·
Cc1ccc(C(F)(F)F)cc1NC(N)=S | i | i | i | i | 7.2* | i | i | i | i
CC(NC(=O)c1ccc(N)cc1)c1ccccc1 (stereo not given) | i | i | i | i | 7.4* | i | i | i | i
Cc1ccc(-c2csc(NC(=O)c3cccc(C)c3)c2C(=O)O)cc1 | i | i | i | i | 6.6* | i | i | i | i
Cc1c(C(=O)c2ccccc2)oc2ccc3ccccc3c12 | i | i | i | i | 13* | i | i | 48* | i
COCCN1CCN(Cc2nc(C3(c4ccc(C)cc4)CCCC3)no2)CC1 | i | i | i | i | 9* | i | i | i | i
CCCN(CC(=O)Nc1ccccc1C)C(=O)CC(NC(=O)c1ccccc1)c1ccccc1 (stereo not given) | i | i | i | i | i | · | · | · | ·
Cc1ccc(C(=O)OC(C)C(=O)c2cc(C)c(C)cc2C)o1 (stereo not given) | i | i | i | i | i | · | · | · | ·
C=C(C)CNC(=S)Nc1cccc(S(=O)(=O)NC2=NCCC2)c1 | i | i | i | i | 11* | i | i | i | i
COCCn1c(SCc2cccc([N+](=O)[O-])c2)nc2ccccc2c1=O | i | i | i | i | i | · | · | · | ·
O=C(CCc1ccccc1)NC(=S)Nc1cccc(Br)c1 | i | i | i | i | 9* | i | i | i | i
Cc1nc(CNS(=O)(=O)c2cccs2)cs1 | i | i | i | i | i | · | · | · | ·
Cc1cccc(NC(=O)C23CCC(C)(C2Br)C3(C)C)c1 (stereo not given) | i | i | i | i | 20* | i | i | i | i
COc1ccc(OCC(=O)N2CCN(S(=O)(=O)c3ccc(Cl)cc3)CC2)cc1 | i | i | i | i | 14* | i | i | i | i
Cc1n[nH]c(C)c1S(=O)(=O)N1CCc2ccccc2C1 | i | i | i | i | 8.4* | i | i | i | i
CC1(C)CC(=O)c2sc(NS(=O)(=O)c3ccccc3)nc2C1 | i | i | i | i | 13* | i | i | i | i
CCc1ccc(/C(C)=N/NC(=O)CNC(=O)/C=C/c2ccco2)cc1 | i | i | i | i | i | · | · | · | ·
Cc1cc(C)c(NC(=O)COC(=O)C2CCN(c3ccc(C(F)(F)F)cn3)CC2)c(Cl)c1 | i | i | i | i | i | · | · | · | ·
SMILES | MrgX1 antagonist | RGS4 block | RGS4 act | MrgX1 ag | MrgX1 PAM | MrgX1 PAM conf | HEK293 Ca flux | HEK293 Ca counter | HEK293 Ca cntr2
CC(NC(=O)c1ccc(F)cc1F)C1CC2CCC1C2 (stereo not given) | i | i | i | i | i | · | · | · | ·
CCOC(=O)C1CCCN(C(=O)c2sc3nc(-c4ccc(F)cc4)cn3c2C)C1 (stereo not given) | i | i | i | i | 7.3* | 14%* | i | i | i
CC(=O)N1CCc2ccc(NC(=O)c3c(-c4c(Cl)cccc4Cl)noc3C)cc21 | i | i | i | i | i | · | · | · | ·
Cc1cc2oc(=O)cc(Cn3nnc(-c4ccc(Cl)cc4)n3)c2cc1C(C)C | i | i | i | i | i | · | · | · | ·
O=S(=O)(Nc1ncnc2c1oc1ccccc12)c1ccc(Cl)s1 | i | i | i | i | 19* | i | i | i | i
O=C(NCN1CCOCC1)c1cnccn1 | i | i | i | i | i | · | · | · | ·
Cc1c(C(=O)NC2CCCCC2C)oc2ccccc12 (stereo not given) | i | i | i | i | i | · | · | · | ·
COCC(C)n1c(SCC(=O)c2cc(C)n(C)c2C)nc2ccccc2c1=O (stereo not given) | i | i | i | i | 13* | i | i | i | i
O=C1CC(c2ccccc2)c2cccc(F)c21 (stereo not given) | i | i | i | i | i | · | · | · | ·
Cc1cc(NCCN2CCOCC2)n2c(nc3ccccc32)c1C#N | i | i | i | i | i | · | · | · | ·
O=C(O)c1cccc(N2C(=O)c3ccc4c5c(ccc(c35)C2=O)C(=O)N(c2cccc(C(=O)O)c2)C4=O)c1 | i | i | i | i | 7* | i | i | i | i
COc1ccc(S(=O)(=O)N(CC(=O)NC2CC3CCC2C3)c2ccccc2OC)cc1 (stereo not given) | i | i | i | i | 8.3* | i | i | i | i
COc1ccc(CN(CC(=O)NCc2ccc(F)cc2)C(=O)CCC(=O)Nc2nccs2)cc1 | i | i | i | i | i | · | · | · | ·
